ChEMBL document CHEMBL1146375, “Synthetic studies on novel benzimidazolopeptides with antimicrobial, cytotoxic and anthelmintic potential” (2007)
≈ marks a conversion by molar mass, not a printed value. Residues, ends and D or L forms follow the SMILES beside them. *: point of attachment. X3 = Cc1cc2nc(-c3c(I)cc(C(=O)*)cc3I)[nH]c2cc1C

Tests used:
[1] = Growth inhibition of EAC cells at 31.25 ug/mL after 3 hrs; type: functional; conditions: Mus musculus, Ehrlich
In short: (§1)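 DLA and EAC cells passaged intraperitoneally in albino mice, harvested after 15–20 days and adjusted to 1 × 10⁶ cells/mL. Dilutions in Dulbecco's medium (500–31.25, some down to 3.91 µg/mL; 5-FU reference) mixed 1:1 with cells and held 3 h at 37 °C. Trypan blue exclusion gave % growth inhibition; CTC50 by graphical extrapolation.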

[2] = Anthelmintic activity against Megascoplex konkanensis ICARBC 211 assessed as mean death time; type: functional
In short: (§2)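 Earthworms exposed to test suspensions at 2 mg mL^-1 (0.2% w/v), made by triturating compound with Tween 80 (0.5%) and distilled water, then mechanically stirred 30 min. Mebendazole suspension prepared alike as reference. Paralysis and death times recorded; death confirmed by no movement in 50 °C water. Means from triplicate sets.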

[3] = Growth inhibition of DLA cells at 31.25 ug/mL after 3 hrs; type: functional; conditions: Mus musculus; in short: as §1
[4] = tested on: Pseudomonas aeruginosa; experiment: Antibacterial activity against Pseudomonas aeruginosa NCIM 2034 after 18 hrs by tube dilution method; type: functional; conditions: NCIM 2034, 18 h
In short: (§3)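 Tube dilution MIC. Stock diluted in sterile broth to seven concentrations from 200 to 3.1 […]. Each tube inoculated with one loopful of test bacterium and incubated 18 h at 37 °C. MIC read from presence or absence of growth.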

[5] = Growth inhibition of EAC cells after 3 hrs; type: functional; conditions: Mus musculus, Ehrlich; in short: as §1
[6] = Growth inhibition of DLA cells at 500 ug/mL after 3 hrs; type: functional; conditions: Mus musculus; in short: as §1
[7] = tested on: Pontoscolex corethrurus; experiment: Anthelmintic activity against Pontoscolex corethrurus ICARBC 408 assessed as mean death time; type: functional
In short: (§4)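 Earthworms exposed to test suspensions at 2 mg mL−1, prepared by triturating compound with Tween 80 (0.5%) and distilled water, stirring 30 min, then diluting to 0.2% w/v. Mebendazole suspension was made the same way. Death was confirmed by moving worms into 50 °C warm water and looking for movement. Mean death time (min) taken from triplicate sets.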

[8] = Growth inhibition of DLA cells at 62.5 ug/mL after 3 hrs; type: functional; conditions: Mus musculus; in short: as §1
[9] = tested on: Candida albicans; experiment: Antifungal activity against Candida albicans MUCC 29 after 48 hrs by disc diffusion method; type: functional
In short: (§5)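 Agar well diffusion on plates inoculated with spore suspension in normal saline from cultures on Sabouraud's broth. Wells punched and loaded with test samples or griseofulvin at 10 mg mL^-1, with DMSO as negative control. Incubated 48 h at 37 °C.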

[10] = tested on: Staphylococcus aureus; experiment: Antibacterial activity against Staphylococcus aureus NCIM 2079 after 18 hrs by tube dilution method; type: functional; conditions: NCIM 2079, 18 h; in short: as §3
[11] = tested on: Eudrilus; experiment: Anthelmintic activity against Eudrilus sp. assessed as mean paralyzing time; type: functional; in short: as §2
[12] = Growth inhibition of DLA cells at 250 ug/mL after 3 hrs; type: functional; conditions: Mus musculus; in short: as §1
[13] = Growth inhibition of EAC cells at 250 ug/mL after 3 hrs; type: functional; conditions: Mus musculus, Ehrlich; in short: as §1
[14] = tested on: Escherichia coli; experiment: Antibacterial activity against Escherichia coli NCIM 2065 after 18 hrs by tube dilution method; type: functional; conditions: NCIM 2065, 18 h
[15] = tested on: Bacillus subtilis; experiment: Antibacterial activity against Bacillus subtilis NCIM 2063 after 18 hrs by tube dilution method; type: functional; conditions: NCIM 2063, 18 h; in short: as §3
[16] = Anthelmintic activity against Megascoplex konkanensis ICARBC 211 assessed as mean paralyzing time; type: functional; in short: as §2
[17] = tested on: Staphylococcus aureus; experiment: Antibacterial activity against Staphylococcus aureus NCIM 2079 after 18 hrs by disc diffusion method; type: functional
In short: (§6)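 Modified Kirby-Bauer disc diffusion. Plates inoculated with spore suspension (about 6 × 10⁴ spores mL^-1). Sterile 6 mm paper discs carried test samples at 10 mg mL^-1; ciprofloxacin disc as reference, DMF disc as negative control. Plates held 18 h at 37 °C. Inhibition zone diameters (mm) averaged over triplicate sets.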

[18] = Growth inhibition of EAC cells at 125 ug/mL after 3 hrs; type: functional; conditions: Mus musculus, Ehrlich; in short: as §1
[19] = Growth inhibition of DLA cells after 3 hrs; type: functional; conditions: Mus musculus; in short: as §1
[20] = tested on: Microsporum audouinii; experiment: Antifungal activity against Microsporum audouinii MUCC 545 after 48 hrs by disc diffusion method; type: functional; in short: as §5
[21] = tested on: Bacillus subtilis; experiment: Antibacterial activity against Bacillus subtilis NCIM 2063 after 18 hrs by disc diffusion method; type: functional; in short: as §6
[22] = tested on: Candida albicans; experiment: Antifungal activity against Candida albicans MUCC 29 after 48 hrs by tube dilution method; type: functional
In short: (§7)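 Tube dilution MIC as for bacteria (seven concentrations, 200–3.1 […]), with DMSO in place of DMF. Tubes inoculated with fungal culture and incubated 48 h at 37 °C. MIC read from presence or absence of growth.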

[23] = tested on: Aspergillus niger; experiment: Antifungal activity against Aspergillus niger MUCC 177 after 48 hrs by disc diffusion method; type: functional; in short: as §5
[24] = tested on: Pseudomonas aeruginosa; experiment: Antibacterial activity against Pseudomonas aeruginosa NCIM 2034 after 18 hrs by disc diffusion method; type: functional; in short: as §6
[25] = tested on: Eudrilus; experiment: Anthelmintic activity against Eudrilus sp. assessed as mean death time; type: functional; in short: as §4
[26] = tested on: Microsporum audouinii; experiment: Antifungal activity against Microsporum audouinii MUCC 545 after 48 hrs by tube dilution method; type: functional; in short: as §7
[27] = Growth inhibition of EAC cells at 500 ug/mL after 3 hrs; type: functional; conditions: Mus musculus, Ehrlich; in short: as §1
[28] = Growth inhibition of EAC cells at 62.5 ug/mL after 3 hrs; type: functional; conditions: Mus musculus, Ehrlich; in short: as §1
[29] = tested on: Pontoscolex corethrurus; experiment: Anthelmintic activity against Pontoscolex corethrurus ICARBC 408 assessed as mean paralyzing time; type: functional; in short: as §2
[30] = Growth inhibition of DLA cells at 125 ug/mL after 3 hrs; type: functional; conditions: Mus musculus; in short: as §1
[31] = tested on: Escherichia coli; experiment: Antibacterial activity against Escherichia coli NCIM 2065 after 18 hrs by disc diffusion method; type: functional; in short: as §6
[32] = tested on: Trichophyton benhamiae; experiment: Antifungal activity against Trichophyton mentagrophytes MUCC 665 after 48 hrs by tube dilution method; type: functional, Arthroderma benhamiae; in short: as §7
[33] = tested on: Trichophyton benhamiae; experiment: Antifungal activity against Trichophyton mentagrophytes MUCC 665 after 48 hrs by disc diffusion method; type: functional, Arthroderma benhamiae; in short: as §5

SMILES | TIME [2] [h] | MIC [4] [µg/mL] | Time [7] [min] | inhibition zone (IZ) [9] [mm] | MIC [10] [µg/mL] | Time [11] [min] | MIC [14] [µg/mL] | MIC [15] [µg/mL] | TIME [16] [h] | inhibition zone (IZ) [17] [mm] | inhibition zone (IZ) [20] [mm] | inhibition zone (IZ) [21] [mm] | MIC [22] [µg/mL] | inhibition zone (IZ) [23] [mm] | inhibition zone (IZ) [24] [mm] | Time [25] [min] | MIC [26] [µg/mL] | Time [29] [min] | inhibition zone (IZ) [31] [mm] | MIC [32] [µg/mL] | also measured
COC(=O)[C@H](CCCNC(=N)N[N+](=O)[O-])NC(=O)[C@@H]1CCCN1C(=O)c1cc(I)c(-c2nc3cc(C)c(C)cc3[nH]2)c(I)c1 | 0.439 | 6 (≈ 7.23 µM) | 34.45 | 23 | 12.5 (≈ 15.1 µM) | 19.43 | 12.5 (≈ 15.1 µM) | 6 (≈ 7.23 µM) | 0.299 | 12 | 10 | 17 | 6 (≈ 7.23 µM) | 14 | 27 | 30.02 | 25 (≈ 30.1 µM) | 22.77 | 18 | 6 (≈ 7.23 µM) | inhibition at 31.25 µg/mL [1]: 21.4%; inhibition at 31.25 µg/mL [3]: 15.8%; CC50 [5]: 84.3 µM; inhibition at 500 µg/mL [6]: 84.2%; inhibition at 62.5 µg/mL [8]: 28.9%; inhibition at 250 µg/mL [12]: 68.4%; inhibition at 250 µg/mL [13]: 100%; inhibition at 125 µg/mL [18]: 100%; CC50 [19]: 114 µM; inhibition at 500 µg/mL [27]: 100%; inhibition at 62.5 µg/mL [28]: 35.7%; inhibition at 125 µg/mL [30]: 52.6%; inhibition zone (IZ) [33]: 12 mm
O=C(O)[C@@H]1CCCN1C(=O)[C@@H]1CCCN1C(=O)[C@@H]1CCCN1C(=O)c1cc(-c2nc3ccc([N+](=O)[O-])cc3[nH]2)ccc1O | 0.567 | 6 (≈ 10.2 µM) | 40.2 | 24 | 12.5 (≈ 21.2 µM) | 26.54 | 25 (≈ 42.3 µM) | 6 (≈ 10.2 µM) | 0.418 | 11 | 13 | 14 | 6 (≈ 10.2 µM) | 17 | 28 | 37.23 | 6 (≈ 10.2 µM) | 30.52 | 17 | 12.5 (≈ 21.2 µM) | inhibition at 31.25 µg/mL [1]: 3.57%; inhibition at 31.25 µg/mL [3]: 18.4%; CC50 [5]: > 847 µM; inhibition at 500 µg/mL [6]: 65.8%; inhibition at 62.5 µg/mL [8]: 34.2%; inhibition at 250 µg/mL [12]: 52.6%; inhibition at 250 µg/mL [13]: 21.4%; inhibition at 125 µg/mL [18]: 10.7%; CC50 [19]: 332 µM; inhibition at 500 µg/mL [27]: 28.7%; inhibition at 62.5 µg/mL [28]: 7.14%; inhibition at 125 µg/mL [30]: 47.4%; inhibition zone (IZ) [33]: 17 mm
COC(=O)[C@@H]1CCCN1C(=O)c1ccc(-c2nc3cc(C)c(C)cc3[nH]2)cc1 | 0.676 | 6 (≈ 15.9 µM) | 50.26 | 16 | 12.5 (≈ 33.1 µM) | 32.25 | 12.5 (≈ 33.1 µM) | 6 (≈ 15.9 µM) | 0.473 | 11 | 9 | 13 | 6 (≈ 15.9 µM) | 17 | 22 | 45.34 | 25 (≈ 66.2 µM) | 35.57 | 17 | 6 (≈ 15.9 µM) | inhibition at 250 µg/mL [12]: 18.4%; inhibition zone (IZ) [33]: 13 mm
COC(=O)CNC(=O)[C@H](Cc1ccc(O)cc1)NC(=O)[C@H](C)NC(=O)c1cc(I)c(-c2nc3cc(C)c(C)cc3[nH]2)c(I)c1 | 0.652 | 6 (≈ 7.29 µM) | 48.24 | 15 | 12.5 (≈ 15.2 µM) | 27.42 | 12.5 (≈ 15.2 µM) | 6 (≈ 7.29 µM) | 0.472 | 12 | 9 | 15 | 6 (≈ 7.29 µM) | 15 | 20 | 45.3 | 12.5 (≈ 15.2 µM) | 34.13 | 17 | 12.5 (≈ 15.2 µM) | inhibition zone (IZ) [33]: 13 mm
CC[C@H](C)[C@H](NC(=O)CNC(=O)c1cc(I)c(-c2nc3cc(C)c(C)cc3[nH]2)c(I)c1)C(=O)NCC(=O)N[C@H](C(=O)OC)[C@@H](C)O (X3-GIGT-OMe) | 1.08 | 6 (≈ 6.97 µM) | 82.3 | 13 | 12.5 (≈ 14.5 µM) | 38.45 | 12.5 (≈ 14.5 µM) | 6 (≈ 6.97 µM) | 0.602 | 12 | 9 | 15 | 12.5 (≈ 14.5 µM) | 18 | 22 | 70.54 | 25 (≈ 29.1 µM) | 57.67 | 17 | 25 (≈ 29.1 µM) | inhibition zone (IZ) [33]: 9 mm
